Results on 20 sequences are retold here after the EternaBench riboswitch data.

The test system of this data set is MS2 coat protein. The data set can be described thus: apparent Kd, MS2 coat protein; higher = weaker binding; RNA-MaP array; tryptophan 2.4 mM where present. The essentials: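 Stalled E. coli RNA polymerase produced the designs on Illumina sequencing-chip clusters. SNAP-549-labelled MS2 coat protein was added from 0.7 or 1.5 nM, doubling to 3 µM, without and then with constant ligand, in 100 mM Tris-HCl pH 7.5, 80 mM KCl, 4 mM MgCl2, BSA, DTT, yeast tRNA and Tween-20. The apparent Kd is the median of filtered per-cluster fits of green signal normalised to red-channel RNA signal and control-cluster median Fmax.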

The mark [1] stands for this setting: designed as: ON switch for tryptophan, no ligand.
The mark [2] stands for this setting: ligand present: tryptophan, designed as: ON switch for tryptophan.
Where [3] appears, read: designed as: OFF switch for tryptophan, no ligand.
Where [4] appears, read: ligand present: tryptophan, designed as: OFF switch for tryptophan.

Turning to “CUACAUUUGUAGAAACCGGUCAACAUUAUUCGAGGACCGGUACGGCCGCCACUCGUAUAUUUUAAUACAUGAGGAUCACCCAUGU”, the “apparent Kd” value was 11.6 nM under setting [1] and 12.1 nM under setting [2].
As to “GGAGUCGUCACGGCCGCCACUGCGGUGGUGUGACAUGAGGAUCACCCAUGUUGUCAUGCGGCCCUUAGGACCGGGUGUCGGUUCC”, the “apparent Kd” value was found to be 51.5 nM under setting [3] and 59.1 nM under setting [4].
Turning to “AGUAUUGGAAACAGUACUAGUGAUCCGGUCCGAGGACCGGUACGGCCGCCACUCGAUUUAAAUAAACAUGAGGAUCACCCAUGUA”, the “apparent Kd” value was 13.8 nM under setting [3] and 25.2 nM under setting [4].
Take “AUAACAUGAGGAUCACCCAUGUAUUGGUUACGAGGACCGGUACGGCCGCCACUCGUAUUAUAGUGGUAUUUUGUUUAUAUGAUAA”: the “apparent Kd” value under setting [1] was determined as 12.6 nM and the “apparent Kd” value under setting [2] came to 14.1 nM.
As to “AGCCACUCGAGUGAUCCUCACGAGUGGCUACGAGGACCGGUACGGCCGCCACUCGAAUUAACAUGAGGAUCACCCAUGUAAUAAU”, the “apparent Kd” value came out at 152 nM under setting [1] and 39.6 nM under setting [2].
For “UCCUGCAGAGCGGCCGCCACUGUAUUGCGUGAGGAUGACCCAACAUGAGGAUCACCCAUGUUGUUUAGGACCGGGCUUGCCACGA”, the “apparent Kd” value is, setting by setting: under setting [3], 14.2 nM; under setting [4], 15.5 nM.
For “ACGGAGAUGUCGGCCGCCACUGAACUCAUGUUCAACAUGAGGAUCACCCAUGUACCUUAGUUUAUCAGGACCGGGACAUAUACGA”, in that order: 116 nM and 48.1 nM.
On to “UAAACUACACAUGAGGAUCACCCAUGUGGCCGAGGACCGGUACGGCCGCCACUCGUGUGUUAAUAAAAGAACUGCAAGAUUCUUU”, for which the “apparent Kd” value under setting [1] came to 126 nM and the “apparent Kd” value under setting [2] was determined as 92.6 nM.
For “UUCUUUGACGAUCUGGGUUUACCAGAUCGACGAGGACCGGUACGGCCGCCACUCGUGUUUUCUUUACAUGAGGAUCACCCAUGUU”, the “apparent Kd” value under setting [1] amounted to 16.4 nM and the “apparent Kd” value under setting [2] was 15.6 nM.
Consider “GCCGCGGCCGCGAUACACAUGGGUAUGUAACGAGGACCGGUACGGCCGCCACUCGAGAUAAUGUACAUGAGGAUCACCCAUGUAC”, for which the “apparent Kd” value reads like this: under setting [3], 11.5 nM; under setting [4], 13.3 nM.
Regarding “UACAUGAGGAUCACCCAUGUCCCAUGUGAACGAGGACCGGUACGGCCGCCACUCGAAUAAGGCGGCACAUGAGGAUCACCCACAU”, the “apparent Kd” value is, setting by setting: under setting [1], 284 nM; under setting [2], 712 nM.
As for “AAUGUAUGGCACAUGAGGAUCACCCAUGUGCGAGGACCGGUACGGCCGCCACUCGGUCCUGGGAUCUUACCACUAUACAUUAAUG”, the “apparent Kd” value was determined as 10 nM under setting [3] and 13.1 nM under setting [4].
“UAAUAAGUGCCGGUUCUCAGAUCCUCAUGUCGAGGACCGGUACGGCCGCCACUCGAAACAUGAGGAUCACCCAUGUAAUAAUAAU”: the “apparent Kd” value under setting [3] was determined as 51.8 nM and the “apparent Kd” value under setting [4] is 34.1 nM.
“AUAUAUACAUGAGGAUCACCCAUGUUAUUACGAGGACCGGUACGGCCGCCACUCGAUAGAGUAGAAGUAAAUUUUAAUUCAUGUA”: the “apparent Kd” value is 14.5 nM under setting [1] and 13 nM under setting [2].
As for “AAACAUGAGGAUCACCCAUGUCCUCCUGUCCGAGGACCGGUACGGCCGCCACUCGGUUCUCGGGAGGAUGGUCAAAGACUAUCCA”, the “apparent Kd” value was determined as 290 nM under setting [1] and 253 nM under setting [2].
On to “GAGGAAACUCACAUGAGGAUCACCCAUGUACGAGGACCGGUACGGCCGCCACUCGAAACCAUGGGCGGUUGUACAUGGAAACAUG”, for which the “apparent Kd” value was 24.8 nM under setting [3] and 74.8 nM under setting [4].
For the sequence “UGUAGUACCAGACAUGAGGAUCACCCAUGUCGAGGACCGGUACGGCCGCCACUCGGCAGUUUGCGUCCUCAGGUACUCCGGGUAA”, the “apparent Kd” value is 13 nM under setting [3] and 15 nM under setting [4].
As to “UUUGACGGCGAUCUGGGUUUACCAGAUCGGCGAGGACCGGUACGGCCGCCACUCGUGUUUCUUUGACAUGAGGAUCACCCAUGUA”, the “apparent Kd” value by setting is: under setting [1], 39.1 nM; under setting [2], 18.4 nM.
As for “CACGAAAGAUCGGCCGCCACUAUUUGAUGUGUUCUUUCACAUGAGGAUCACCCAUGUUCUUUCUUUAGGACCGGGAUUGAGCGUG”, the “apparent Kd” value came to 99.4 nM under setting [3] and 49.5 nM under setting [4].
Taken in the same sequence, the figures for “UAUCGUCAGACGGCCGCCACUAGAACAUGAGGAUCACCCAUGUACGGCCGCCCGGUAUGGGUGUCUAGGACCGGGUCUGACGAAU” were 30.4 nM and 39 nM.

As usually defined, the apparent Kd is the concentration giving half-maximal binding under the conditions of the assay.
